From ChEMBL document CHEMBL4699669, “Discovery of a Potent Adenine-Benzyltriazolo-Pleuromutilin Conjugate with Pronounced Antibacterial Activity against MRSA” (J Med Chem, 2020)
Values after ≈ are worked out from the molar mass of the structure shown.

Experiments:
[1] = system: Staphylococcus aureus; assay: Antibacterial activity against methicilin-resistant Staphylococcus aureus USA300 FPR3757 incubated for 20 to 24 hrs by microbroth dilution assay; format: functional; conditions: time hrs 20-24
Outline: (§1)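 Broth microdilution per EUCAST in Mueller-Hinton broth. Inoculum 5.0·10^5 CFU/mL, prepared from overnight single-colony cultures at OD600 0.1 then diluted 100x. Final compound concentrations 0.015–16 µg/mL. Incubation at 37 °C for 20–24 h, protected from light. MIC is the lowest concentration with no visible growth. Each replicate uses three cultures; n = 2–3.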

[2] = system: Staphylococcus aureus; assay: Antibacterial activity against methicilin-resistant Staphylococcus aureus USA300 FPR3757 incubated for 20 hrs by microbroth dilution assay; format: functional
Outline: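 MBC determined from a completed MIC replicate (MRSA USA300 FPR3757, Mueller-Hinton, 5.0·10^5 CFU/mL). […] MBC is the lowest concentration giving a 99.9% reduction of the starting inoculum; n = 3.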

[3] = system: Staphylococcus aureus; assay: Antibacterial activity against methicilin-resistant Staphylococcus aureus 55508 incubated for 20 to 24 hrs by microbroth dilution assay; format: functional; conditions: time hrs 20-24; outline: as §1
[4] = system: Staphylococcus aureus; assay: Antibacterial activity against methicilin-resistant Staphylococcus aureus 52518 incubated for 20 to 24 hrs by microbroth dilution assay; format: functional; conditions: time hrs 20-24; outline: as §1
[5] = system: Staphylococcus aureus; assay: Antibacterial activity against methicilin-resistant Staphylococcus aureus 4828 incubated for 20 to 24 hrs by microbroth dilution assay; format: functional; conditions: time hrs 20-24; outline: as §1
[6] = system: Staphylococcus epidermidis; assay: Antibacterial activity against methicilin-resistant Staphylococcus epidermis 933010 incubated for 20 to 24 hrs by microbroth dilution assay; format: functional; conditions: time hrs 20-24; outline: as §1
[7] = system: Caco-2; assay: Cytotoxicity against differentiated human Caco2 cells assessed as increase in ATP level at 33 ug/ml incubated for 3 hrs by Cell-titer Glo assay; format: cell-based; conditions: caco-2, 3 h, dose 33 µg/ml
Outline: (§2)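 Cells rinsed of growth medium, then exposed 3 h at 37 °C, 220 rpm, light-protected, to compound in HBSS with 10 mM HEPES, pH 7.4 (final DMSO <1% at top concentrations). Plates equilibrated 10 min at rt, CellTiter-Glo 2.0 added, mixed 2 min, signal stabilized 10 min. Luminescence (ATP) normalized to HBSS-only control cells. Mean ± SD of 3 wells, one passage.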

[8] = system: Caco-2; assay: Cytotoxicity against differentiated human Caco2 cells assessed as ATP level at 33 ug/ml incubated for 3 hrs by Cell-titer Glo assay; format: cell-based; conditions: caco-2, 3 h, dose 33 µg/ml; outline: as §2
[9] = system: Caco-2; assay: Cytotoxicity against human Caco2 cells assessed as cell viability at 33 ug/ml incubated for 3 hrs by MTT assay; format: cell-based; conditions: caco-2, 3 h, dose 33 µg/ml
Outline: (§3)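 Undifferentiated Caco-2 cells, medium aspirated, treated 3 h at 37 °C, 220 rpm with compound in HEPES-buffered HBSS (HBSS alone as negative control, SDS as positive control). MTT then added (final 0.5 mg mL⁻¹) for 2 h more. Formazan dissolved overnight at 4 °C in 10 mM HCl/50% isobutanol/10% SDS. Mean ± SD of 3 wells, one passage.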

[10] = system: Caco-2; assay: Cytotoxicity against differentiated human Caco2 cells assessed as increase in ATP level at 100 ug/ml incubated for 3 hrs by Cell-titer Glo assay; format: cell-based; conditions: caco-2, 3 h, dose 100 µg/ml; outline: as §2
[11] = system: Caco-2; assay: Cytotoxicity against undifferentiated human Caco2 cells assessed as ATP level at 100 ug/ml incubated for 3 hrs by Cell-titer Glo assay; format: cell-based; conditions: caco-2, 3 h, dose 100 µg/ml; outline: as §2
[12] = system: Caco-2; assay: Cytotoxicity against human Caco2 cells assessed as cell viability at 100 ug/ml incubated for 3 hrs by MTT assay; format: cell-based; conditions: caco-2, 3 h, dose 100 µg/ml; outline: as §3
[13] = Cytotoxicity against human PC3 cells assessed as decrease in ATP level at 100 ug/ml incubated for 3 hrs by Cell-titer Glo assay relative to control; format: cell-based, PC-3; conditions: at 100 µg/mL, read-out: INH; outline: as §2

| Compound | MIC [1] | MBC [2] | MIC [3] | MIC [4] | MIC [5] | MIC [6] | Activity [7] | Activity [8] | Activity [9] | Activity [10] | Activity [11] | Activity [12] | cytotoxicity at 3 h, 100 ug/ml [13] |
| --- | --- | --- | --- | --- | --- | --- | --- | --- | --- | --- | --- | --- | --- |
| C=C[C@]1(C)C[C@@H](OC(=O)CS[C@@H]2C[C@H]3CC[C@@H](C2)N3C)[C@]2(C)[C@H](C)CC[C@]3(CCC(=O)[C@H]32)[C@@H](C)[C@@H]1O [RETAPAMULIN] | 0.25 µg/mL (≈ 0.483 µM) | > 2 µg/mL | 0.25 µg/mL (≈ 0.483 µM) | 0.12 µg/mL (≈ 0.232 µM) | 0.25 µg/mL (≈ 0.483 µM) | 0.5 µg/mL (≈ 0.966 µM) | Toxic | Non-Toxic | Non-Toxic | – | – | – | – |
| C=C[C@]1(C)C[C@@H](OC(=O)CSC(C)(C)CNC(=O)[C@H](N)C(C)C)[C@]2(C)[C@H](C)CC[C@]3(CCC(=O)[C@H]32)[C@@H](C)[C@@H]1O [VALNEMULIN] | 0.06 µg/mL (≈ 0.106 µM) | 0.12 µg/mL (≈ 0.212 µM) | 0.12 µg/mL (≈ 0.212 µM) | 0.06 µg/mL (≈ 0.106 µM) | 0.06 µg/mL (≈ 0.106 µM) | 0.25 µg/mL (≈ 0.443 µM) | – | – | – | Toxic | Non-Toxic | Non-Toxic | 22% |
